Measurements as given in article PMC10201403 (Bioorganic & medicinal chemistry, 2023).
Values joined by “and” are separate entries in the source; they are usually repeats but may differ in a detail not shown here. Identical values can stand only once. “Also recorded” adds a separate entry of the source. Counter-ions that a name gives are not always drawn. Like-named read-outs stand apart in the source and are kept apart here.

What was measured:
C. parvum [1] = experiment: In vitro Cryptosporidium parvum-infected HCT-8 cell assay; assay type: cell-based; conditions: for potency in the Cp HCT-8 assay, in words: C. parvum in HCT-8 cells; for LipE (pEC50 minus logP): Cp pEC50 and calculated logP; for EC50: Cryptosporidium parvum, HCT-8, read-out: EC50 in the Cp HCT-8 assay
Cryptosporidium = conditions: cited from earlier work
C. parvum [2] = conditions: dairy calf; cited from earlier work
C. parvum [3] = conditions: acute and chronic mouse models; cited from earlier work
C. hominis = conditions: gnotobiotic piglet; cited from earlier work
hERG channel = hERG channel (Homo sapiens, UniProt Q12809); experiment: hERG-CHO automated patch clamp electrophysiology assay; assay type: cell-based; conditions: 10 μM
[4] = molecular target: human potassium channel hERG (Homo sapiens, UniProt Q12809); experiment: [3H]-dofetilide competitive binding assay; conditions: 10 μM
How it was run: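 Radioligand competition on the human hERG potassium channel: test compound competes with [³H]-dofetilide, and binding is reported as percent inhibition of [³H]-dofetilide binding. Run by an outside contract laboratory.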

Sequence of human potassium channel hERG (Q12809 whole entry): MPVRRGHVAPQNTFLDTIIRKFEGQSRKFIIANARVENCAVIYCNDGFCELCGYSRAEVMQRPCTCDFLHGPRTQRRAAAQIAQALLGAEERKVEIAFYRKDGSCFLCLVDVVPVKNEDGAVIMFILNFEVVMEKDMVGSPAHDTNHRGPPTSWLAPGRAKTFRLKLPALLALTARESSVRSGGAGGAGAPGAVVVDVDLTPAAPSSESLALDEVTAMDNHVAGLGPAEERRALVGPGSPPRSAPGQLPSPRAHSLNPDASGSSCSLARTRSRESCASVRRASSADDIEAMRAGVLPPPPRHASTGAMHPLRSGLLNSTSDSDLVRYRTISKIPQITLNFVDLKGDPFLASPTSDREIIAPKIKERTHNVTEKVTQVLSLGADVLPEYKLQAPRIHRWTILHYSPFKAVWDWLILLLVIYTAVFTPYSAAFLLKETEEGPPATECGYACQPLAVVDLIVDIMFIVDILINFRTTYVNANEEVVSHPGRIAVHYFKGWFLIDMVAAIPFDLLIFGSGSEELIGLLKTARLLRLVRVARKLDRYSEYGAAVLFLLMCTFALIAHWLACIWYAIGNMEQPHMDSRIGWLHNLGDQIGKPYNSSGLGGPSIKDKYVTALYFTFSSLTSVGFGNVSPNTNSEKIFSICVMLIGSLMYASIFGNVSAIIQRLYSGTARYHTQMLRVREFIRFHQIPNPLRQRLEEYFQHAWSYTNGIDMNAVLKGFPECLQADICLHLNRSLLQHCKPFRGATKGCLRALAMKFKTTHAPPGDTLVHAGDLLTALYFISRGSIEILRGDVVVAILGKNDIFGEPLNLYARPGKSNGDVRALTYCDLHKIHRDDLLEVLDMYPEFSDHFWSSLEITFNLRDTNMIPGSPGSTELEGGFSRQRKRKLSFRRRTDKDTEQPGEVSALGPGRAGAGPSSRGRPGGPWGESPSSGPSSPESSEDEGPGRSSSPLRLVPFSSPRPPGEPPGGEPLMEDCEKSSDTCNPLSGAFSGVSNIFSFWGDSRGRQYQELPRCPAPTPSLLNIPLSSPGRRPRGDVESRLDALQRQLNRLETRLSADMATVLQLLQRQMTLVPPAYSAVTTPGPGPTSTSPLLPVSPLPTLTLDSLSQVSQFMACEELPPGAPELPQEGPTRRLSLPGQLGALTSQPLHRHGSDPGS
Sequence of hERG channel (Q12809 whole entry): as above

## O=C(Cc1ccc(Cl)c(Cl)c1)N1CCN(c2ncc([N+](=O)[O-])s2)CC1 [Compound 13, 2-(3,4-dichlorophenyl)-1-(4-(5-nitrothiazol-2-yl)piperazin-1-yl)ethanone]
C. parvum [1]
  potency in the Cp HCT-8 assay, in words: weakly potent

## O=C(Nc1ccc(Cl)c(Cl)c1)N1CCN(c2nc3ccccc3[nH]2)CC1 [Compound 28, 4-(1H-benzo[d]imidazol-2-yl)-N-(3,4-dichlorophenyl)piperazine-1-carboxamide]
C. parvum [1]
  potency in the Cp HCT-8 assay, in words: did not yield better potency

## O=C(Nc1ccc(Cl)c(Cl)c1)N1CCN(C2=Nn3cnnc3CC2)CC1 [Compound 17b, N-(3,4-dichlorophenyl)-4-(7,8-dihydro-[1,2,4]triazolo[4,3-b]pyridazin-6-yl)piperazine-1-carboxamide]
C. parvum [1]; ratio of Cp EC50 values
  fold potency reduction compared to urea 2b: ~ 20 fold

## O=C(Cc1ccc(Cl)c(Cl)c1)N1CCN(c2ccc3nncn3n2)CC1 [Compound 2a, 1-(4-([1,2,4]triazolo[4,3-b]pyridazin-6-yl)piperazin-1-yl)-2-(3,4-dichlorophenyl)ethanone]
C. parvum [1]
  LipE (pEC50 minus logP): 3.3
Cryptosporidium
  efficacy in vivo: efficacious in vivo

## O=C(Nc1ccc(Cl)cc1)N1CCN(c2ccc3nncn3n2)CC1 [Compound 1]
C. parvum [2]
  oral efficacy in vivo: oral efficacy
C. parvum [3]
  oral efficacy in vivo: oral efficacy
C. hominis
  oral efficacy in vivo: oral efficacy

## O=C(Nc1ccc(Cl)c(Cl)c1)N1CCN(c2ccc3nccn3n2)CC1 [Compound 18b, N-(3,4-dichlorophenyl)-4-(imidazo[1,2-b]pyridazin-6-yl)piperazine-1-carboxamide]
C. parvum [1]
  potency in the Cp HCT-8 assay, in words: drastically reduced the potency

## O=C(Cc1ccc(Cl)c(Cl)c1)N1CCN(c2nc3ccccc3o2)CC1 [Compound 29a, 1-(4-(benzo[d]oxazol-2-yl)piperazin-1-yl)-2-(3,4-dichlorophenyl)ethanone]
C. parvum [1]
  potency in the Cp HCT-8 assay, in words: did not yield better potency

## O=C(Cc1ccc(Cl)c(Cl)c1)N1CCN(C2=Nn3cnnc3CC2)CC1 [Compound 17a, 2-(3,4-dichlorophenyl)-1-(4-(7,8-dihydro-[1,2,4]triazolo[4,3-b]pyridazin-6-yl)piperazin-1-yl)ethanone]
hERG channel
  reduction of inhibition in hERG patch-clamp assay relative to 2a (SLU-2633): about two-fold
C. parvum [1]
  LipE (pEC50 minus logP): 4.13
C. parvum [1]; ratio of Cp EC50 values
  fold less potent than 2a (SLU-2633): 7 fold and ~ 7 fold

## O=C(Cc1ccc(Cl)c(Cl)c1)N1CCN(c2ccc3nccn3n2)CC1 [Compound 18a, 2-(3,4-dichlorophenyl)-1-(4-(imidazo[1,2-b]pyridazin-6-yl)piperazin-1-yl)ethanone]
C. parvum [1]
  potency in the Cp HCT-8 assay, in words: drastically reduced the potency

## O=C(Cc1ccc(Cl)c(Cl)c1)N1CCNCC1 [Compound 4, 2-(3,4-dichlorophenyl)-1-(piperazin-1-yl)ethanone hydrochloride]
C. parvum [1]
  EC50: ≥ 20 µM

## Nc1nc2nc(N3CCN(C(=O)Cc4ccc(Cl)c(Cl)c4)CC3)ccc2s1 [Compound 31b, 1-(4-(2-aminothiazolo[4,5-b]pyridin-5-yl)piperazin-1-yl)-2-(3,4-dichlorophenyl)ethanone]
C. parvum [1]
  potency in the Cp HCT-8 assay, in words: low micromolar range; also recorded: modestly potent
C. parvum [1]; ratio of Cp EC50 values
  fold more potent than methyl analog 31a: 5 fold

## O=C(Cc1ccc(Cl)c(Cl)c1)N1CCN(c2ccn3nccc3n2)CC1 [Compound 19, 2-(3,4-dichlorophenyl)-1-(4-(pyrazolo[1,5-a]pyrimidin-5-yl)piperazin-1-yl)ethanone]
C. parvum [1]
  EC50: 20 to 30 µM

## O=C(Cc1ccc(Cl)c(Cl)c1)N1CCN(c2ccc3nonc3c2)CC1 [Compound 24, 1-(4-(benzo[c][1,2,5]oxadiazol-5-yl)piperazin-1-yl)-2-(3,4-dichlorophenyl)ethanone]
C. parvum [1]
  EC50: 20 to 30 µM

## O=C(Nc1ccc(Cl)c(Cl)c1)N1CCN(c2cn3ccnc3cn2)CC1 [Compound 20, N-(3,4-dichlorophenyl)-4-(imidazo[1,2-a]pyrazin-6-yl)piperazine-1-carboxamide]
C. parvum [1]
  EC50: 20 to 30 µM

## O=C(Cc1ccc(Cl)c(Cl)c1)N1CCN(c2ccccc2)CC1 [Compound 6a, 2-(3,4-dichlorophenyl)-1-(4-phenylpiperazin-1-yl)ethanone]
[4]
  effect in the hERG binding assay, in words: does not exhibit significant effect

## O=C(Cc1ccc(Cl)c(Cl)c1)N1CCN(c2nc3ccccc3s2)CC1 [Compound 29b, 1-(4-(benzo[d]thiazol-2-yl)piperazin-1-yl)-2-(3,4-dichlorophenyl)ethanone]
C. parvum [1]
  potency in the Cp HCT-8 assay, in words: did not yield better potency

## CC(C)(C)OC(=O)N1CCN(C(=O)Cc2ccc(Cl)c(Cl)c2)CC1 [Compound 5, tert-Butyl 4-(2-(3,4-dichlorophenyl)acetyl)piperazine-1-carboxylate]
C. parvum [1]
  EC50: ≥ 20 µM
